From ChEMBL document CHEMBL1177759, “Design and synthesis of disubstituted (4-piperidinyl)-piperazine derivatives as potent acetyl-CoA carboxylase inhibitors” (Bioorg Med Chem Lett, 2010)
pIC50: −log10 of the molar value.

Key:
[1] = Metabolic stability in human liver microsomes assessed as compound remaining after 15 mins; assay type: ADME, Microsome; conditions: read-out: Stability
In short: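 Compound at […] incubated 15 min at 37 °C with human liver microsomes at 1 mg protein/mL. Cofactors: 1.5 mM glucose-6-phosphate, 0.16 mM NADP, 1 U/mL G6P dehydrogenase. Buffer: 250 mM phosphate, 2.4 mM MgCl2, 69 mM KCl. Parent measured by LC-MS/MS; % remaining relative to 0 min.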

Acetyl-CoA carboxylase = Acetyl-CoA carboxylase (Homo sapiens, UniProt Q13085+O00763); test: Inhibition of human ACC1/2-mediated malonyl-CoA synthesis; assay type: protein assay
In short: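 Partially purified human liver ACC enzymes; read-out is malonyl-CoA synthesis by ACC1/2; IC50 taken as mean of at least two independent experiments.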

[2] = Permeability by PAMPA method; assay type: ADME; conditions: read-out: permeability
In short: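 Parallel artificial membrane permeation at pH 6.2; effective permeability Pe reported in 10^-6 cm/s.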

[3] = Inhibition of human ACC in HepG2 cells assessed as decrease in fatty acid synthesis by [14C]acetate incorporation assay; assay type: cell-based
In short: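 HepG2 cells; fatty acid synthesis followed as loss of [14C]acetate incorporation into cellular lipids; IC50 derived.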

SMILES	IC50 (Acetyl-CoA carboxylase) [nM]	also measured
CC(=O)N1CCC(C(=O)N2CCC(N3CCN(C(=O)c4cc(-c5ccccc5)nc(-c5ccc6[nH]c(C)c(C)c6c5)c4)CC3)CC2)CC1	33	remaining at 0.25 h [1]: 99%
CC(=O)N1CCC(C(=O)N2CCC(N3CCN(C(=O)c4cc(-c5ccccc5)nc(-c5ccc(O)cc5)c4)CC3)CC2)CC1	47	
CC(=O)N1CCC(C(=O)N2CCC(N3CCN(C(=O)c4cc(-c5ccccc5)nc(-c5ccc6[nH]c(CN(C)C)c(C)c6c5)c4)CC3)CC2)CC1	8.4	
CC(=O)N1CCC(C(=O)N2CCC(N3CCN(C(=O)c4cc(-c5ccccc5)nc(-c5ccc6c(c5)c(C)cn6C)c4)CC3)CC2)CC1	127	
CC(=O)N1CCC(C(=O)N2CCC(N3CCN(C(=O)c4cc(-c5ccccc5)nc(-c5ccc(CCO)cc5)c4)CC3)CC2)CC1	27	pIC50 [3]: 5.79
CC(=O)N1CCC(C(=O)N2CCC(N3CCN(C(=O)c4cc(-c5ccccc5)nc(-c5ccc6cn[nH]c6c5)c4)CC3)CC2)CC1	57	
CC(=O)N1CCC(C(=O)N2CCC(N3CCN(C(=O)c4cc(-c5ccccc5)nc(-c5ccc6c(c5)cc(C)n6C)c4)CC3)CC2)CC1	117	
CC(=O)N1CCC(C(=O)N2CCC(N3CCN(C(=O)c4cc(-c5ccccc5)nc(-c5ccc6c(ccn6C)c5)c4)CC3)CC2)CC1	69	remaining at 0.25 h [1]: 85%
CCc1c(C)[nH]c2ccc(-c3cc(C(=O)N4CCN(C5CCN(C(=O)C6CCN(C(C)=O)CC6)CC5)CC4)cc(-c4ccccc4)n3)cc12	169	
CC(=O)N1CCC(C(=O)N2CCC(N3CCN(C(=O)c4cc(-c5ccccc5)nc(-c5ccc6c(c5)c(C)c(C)n6C)c4)CC3)CC2)CC1	105	
CC(=O)N1CCC(C(=O)N2CCC(N3CCN(C(=O)c4cc(-c5ccccc5)nc(-c5ccc(CCCO)cc5)c4)CC3)CC2)CC1	70	
CC(=O)N1CCC(C(=O)N2CCC(N3CCN(C(=O)c4cc(-c5ccccc5)nc(-c5ccc(C(N)=O)cc5)c4)CC3)CC2)CC1	80	
CC(=O)N1CCC(C(=O)N2CCC(N3CCN(C(=O)c4cc(-c5ccccc5)nc(-c5ccc(CC(=O)O)cc5)c4)CC3)CC2)CC1	75	
CC(=O)N1CCC(C(=O)N2CCC(N3CCN(C(=O)c4cc(-c5ccccc5)nc(-c5ccc(CO)cc5)c4)CC3)CC2)CC1	42	
CC(=O)N1CCC(C(=O)N2CCC(N3CCN(C(=O)c4cc(-c5ccccc5)nc(-c5ccc6[nH]ncc6c5)c4)CC3)CC2)CC1	42	
CC(=O)N1CCC(C(=O)N2CCC(N3CCN(C(=O)c4cc(-c5ccccc5)nc(-c5ccc(OCCO)cc5)c4)CC3)CC2)CC1	47	
CC(=O)N1CCC(C(=O)N2CCC(N3CCN(C(=O)c4cc(-c5ccccc5)nc(-c5ccc6c(c5)CC(=O)N6)c4)CC3)CC2)CC1	54	
CC(=O)N1CCC(C(=O)N2CCC(N3CCN(C(=O)c4cc(-c5ccccc5)nc(-c5ccc6[nH]cc(C)c6c5)c4)CC3)CC2)CC1	36	remaining at 0.25 h [1]: 72%
CC(=O)N1CCC(C(=O)N2CCC(N3CCN(C(=O)c4cc(-c5ccccc5)nc(-c5cccc(CO)c5)c4)CC3)CC2)CC1	47	
CC(=O)N1CCC(C(=O)N2CCC(N3CCN(C(=O)c4cc(-c5ccccc5)nc(-c5ccc6[nH]c(C)c(C#N)c6c5)c4)CC3)CC2)CC1	9.7	

The next lines start with results.

IC50 (Acetyl-CoA carboxylase) [nM]	SMILES	also measured
30	COc1ccc(-c2cc(C(=O)N3CCN(C4CCN(C(=O)C5CCN(C(C)=O)CC5)CC4)CC3)cc(-c3ccc4[nH]ccc4c3)n2)cc1OC	
33	CC(=O)N1CCC(C(=O)N2CCC(N3CCN(C(=O)c4cc(-c5cccc(F)c5)nc(-c5ccc6[nH]ccc6c5)c4)CC3)CC2)CC1	Papp [2]: 19.9 ×10⁻⁶ cm/s
49	CC(=O)N1CCC(C(=O)N2CCC(N3CCN(C(=O)c4cc(-c5ccc(C)c(F)c5)nc(-c5ccc6[nH]ccc6c5)c4)CC3)CC2)CC1	
48	CC(=O)N1CCC(C(=O)N2CCC(N3CCN(C(=O)c4cc(-c5ccc(F)cc5)nc(-c5ccc6[nH]ccc6c5)c4)CC3)CC2)CC1	Papp [2]: 44.3 ×10⁻⁶ cm/s
37	CC(=O)N1CCC(C(=O)N2CCC(N3CCN(C(=O)c4cc(-c5cccc(C)c5)nc(-c5ccc6[nH]ccc6c5)c4)CC3)CC2)CC1	Papp [2]: 28.1 ×10⁻⁶ cm/s
59	CC(=O)N1CCC(C(=O)N2CCC(N3CCN(C(=O)c4cc(-c5ccccc5)nc(-c5ccc6[nH]c(C)cc6c5)c4)CC3)CC2)CC1	
21	COc1ccc(-c2cc(C(=O)N3CCN(C4CCN(C(=O)C5CCN(C(C)=O)CC5)CC4)CC3)cc(-c3ccc4[nH]ccc4c3)n2)cc1	Papp [2]: 21.5 ×10⁻⁶ cm/s
100	CC(=O)N1CCC(C(=O)N2CCC(N3CCN(C(=O)c4cc(-c5cccc(C(F)(F)F)c5)nc(-c5ccc6[nH]ccc6c5)c4)CC3)CC2)CC1	
32	COc1cccc(-c2cc(C(=O)N3CCN(C4CCN(C(=O)C5CCN(C(C)=O)CC5)CC4)CC3)cc(-c3ccc4[nH]ccc4c3)n2)c1	
30	CC(=O)N1CCC(C(=O)N2CCC(N3CCN(C(=O)c4cc(-c5ccc(C)cc5)nc(-c5ccc6[nH]ccc6c5)c4)CC3)CC2)CC1	Papp [2]: 39.8 ×10⁻⁶ cm/s
47	CC(=O)N1CCC(C(=O)N2CCC(N3CCN(C(=O)c4cc(-c5ccccc5)nc(-c5ccc6cc[nH]c6c5)c4)CC3)CC2)CC1	
72	CC(=O)N1CCC(C(=O)N2CCC(N3CCN(C(=O)c4cc(-c5ccc(C(F)(F)F)cc5)nc(-c5ccc6[nH]ccc6c5)c4)CC3)CC2)CC1	
55	CC(=O)N1CCC(C(=O)N2CCC(N3CCN(C(=O)c4cc(-c5ccccc5)nc(-c5ccc6[nH]ccc6c5)c4)CC3)CC2)CC1	remaining at 0.25 h [1]: 64%; Papp [2]: 46.5 ×10⁻⁶ cm/s
